Source: the EternaBench riboswitch data

Test system: MS2 coat protein
Experiment: apparent Kd, MS2 coat protein; higher = weaker binding; RNA-MaP array; FMN 200 µM where present
In short: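 Stalled E. coli RNA polymerase produced the designs on Illumina sequencing-chip clusters. SNAP-549-labelled MS2 coat protein was added from 0.7 or 1.5 nM, doubling to 3 µM, without and then with constant ligand, in 100 mM Tris-HCl pH 7.5, 80 mM KCl, 4 mM MgCl2, BSA, DTT, yeast tRNA and Tween-20. The apparent Kd is the median of filtered per-cluster fits of green signal normalised to red-channel RNA signal and control-cluster median Fmax.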

[1] = designed as: OFF switch for flavin mononucleotide, no ligand
[2] = ligand present: flavin mononucleotide, designed as: OFF switch for flavin mononucleotide
[3] = designed as: ON switch for flavin mononucleotide, no ligand
[4] = ligand present: flavin mononucleotide, designed as: ON switch for flavin mononucleotide

| Sequence | apparent Kd [1] [nM] | apparent Kd [2] [nM] | apparent Kd [3] [nM] | apparent Kd [4] [nM] |
| --- | --- | --- | --- | --- |
| UGAUAGGACAGAGGAUAUACGUGCUGGAGAUACUAGCAAAGUAUCUCGACAUGAGGAUCACCCAUGUAGAAGGCUGUCCUAUCU | 25.2 | 89.4 |  |  |
| GAGAUACAUGAGGAUCACCCAUGUGAGGAUAUCGGUUGGAGGAGGUGGAGGUUGAGUACGAGAAGGCACGGAUC | 25 | 28.3 |  |  |
| UGGUACUAGGGAGGAUAUGGGAAGAUACAUGAGGAUCACCCAUGUUUAAGAAUGCCGAGAGGCAACUAGAAGGCCCUAGUACCU |  |  | 1050 | 45.3 |
| AAAAGACAUGAGGAUCACCCAUGUUAAAACGUAGGAGGAUAUGUAUGGAAAACAUGCUGUACAGAAGGCCUGUGUC |  |  | 17.3 | 17.1 |
| AGGUGUCCUGAGAGAUUUCUCCACAUGAGGAUCACCCAUGUAGAGGAUAUCGACGCUGUGCGGUUCGAGAAGGCUACACUAAUU | 6.85 | 42.4 |  |  |
| ACAUGAGGAUCACCCAUGUUAAACGAGGAUAUAUGACUGCACAUGAGGUUCACCCAUGUUCUGCCGUAGAAGGUGUAAAUAAUU |  |  | 43.3 | 42.8 |
| UGAUAGGACAGAGGAUAUACGUGCUAGAGAUACUAGCAAAAUUUCCUAACAUGAGGAUCACCCAUGUAGAAGGCUGUCCUAUCU | 6.73 | 14.2 |  |  |
| GUGUACAGAGGAUAUACAUGAGCUAGGAAACUAGCAACCUCACAUGAGGAUCACCCAUGUAGAAGGCUGUACAC | 32.7 | 25.8 |  |  |
| GAGUUGAACGAGAAGGCCACUACAUGAGGAUCACCCAUGUCGUAGAGUAUUGGAGGAUAUCGAUAGGCGUCUCAUGAGGACAUA | 25.1 | 13.4 |  |  |
| UACCCACAUGGGUAGUGGCAGCGUGAGGAUAUGGGUUGGAUACAUGAGGAUCACCCAUGUUCCUCCUAGAAGGCACUUGUAACC |  |  | 138 | 24.8 |
| AAGGAGUUAGGAUAUGCUGCUCGUCACUUGCGUGAUGAGUAGCAGAAGGGACAUGAGGAUCACCCAUGUAAAGA | 41.9 | 21.9 |  |  |
| CGUAUUAAACAAGGAUAUCAUUUGUGUACAAGUUUUACAUGAGGAUCACCCAUGUUAAAUGGUUUUGAGAAGGUGUUUAGAUCG |  |  | 35.3 | 25.9 |
| GAGCGAAAGCUCAAUGUCGAUAGCAGAAGGACAUCCUUCAACAUGAAAACAUGAGGAUCACCCAUGUAGGAUAUGCUAUCGACU | 5.32 | 5.84 |  |  |
| UAAGUGUGAGGAUAUGGUAAAGAUAAGAUGAUGAAAGAACUCCAGAAGGCACAUGAGGAUCACCCAUGUAGAUG | 39.4 | 141 |  |  |
| CCUAAGGAGGCAGGAUAUAGUGUGGUGGCCGGGCUCCCACGGCGAGCGGCACUAGAAGGGUCGCUACAUGAGGAUCACCCAUGU |  |  | 25 | 17.3 |
| UUUUCUUUUGUGAGGAUAUACUUGUUUUUUUUUUUGUAGAAGGCACAUGAGGAUCACCCAUGUUUUCUUUUCUG | 17.1 | 19.4 |  |  |
| UAUUUUAACUAAGGAUAUCUAUAUUAUUUUGAAACAUGAGGAUCACCCAUGUUCAUGGGAUUAUAAGAGAAGGUAGAUGAAUAA |  |  | 27.5 | 11.7 |
| AGAUAUGAUGCAGGAUAUCUAUCUUGAAUGAGGAGAGAAGGGCAAGCAGAGAGAUAAGCCUUAUGACAUGAGGAUCACCCAUGU | 10.2 | 8.61 |  |  |
| UAGUAUAAGGGCAUUAAACAUGAGGAUCACCCAUGUACGAUAGAGGAUAUGCAUUUCAGUUGAGAGUAGAAGGUUAGAGAAUUG | 37.2 | 43.4 |  |  |
| AAAAUUUAUUGAGGAUAUUCAUACACUGUAUACGGAGAAGGCAAACAAUCAUGAGGACAUGAGGAUCACCCAUGUUGUGACCAU |  |  | 18.5 | 12.2 |
| ACCGUAUGAACAUGAGGAUCACCCAUGUAAACGGAAACGAAUGAGGAUAUCGAUAGCAAAGCUAUCGAGAAGGCAUGGGACGGU |  |  | 64.5 | 26.8 |

| Sequence | apparent Kd [1] [nM] | apparent Kd [2] [nM] | apparent Kd [3] [nM] | apparent Kd [4] [nM] |
| --- | --- | --- | --- | --- |
| GAGCCAUCGUGAGAUGGCUAACAUACAUGAGGAUCACCCAUGUAGGAUAUCGAUUGCUUUGCAGUCGAGAAGGACAUGUUUAAU | 26.3 | 43.1 |  |  |
| CUCGGACAUGAGGAUCACCCAUGUGAGGAUAUGGUGCUAUCGUCAUUAGACGAUUGCGUUAGAAGGCACAAAUG | 41.5 | 54.6 |  |  |
| CUUUUGUGAGGAUAUCAGUAGUAAAAAAAUAAAAUUACUACUUAGAAGGCACAUGAGGAUCACCCAUGUUCCUC | 23.4 | 53 |  |  |
| GCCAUCGCAUGAGGAUAUGGCACCGUUUCGGUGCCAGAAGGCAUGUCUUAAGACAUGAGGAUCACCCAUGUAGUUAAGAUGGCA |  |  | 860 | 56.9 |
| UGGAGGUCAGGAUAUGCAUGGCGGGACUUGCGUCGUGGCGUGCAGAAGGGACAUGAGGAUCACCCAUGUGGAGC | 64.5 | 83.7 |  |  |
| GCACUUACGUUAGGAUAUGUAUCGGAAAACGAUACAGAAGGAAUAUGGGAACAUGAGGAUCACCCAUGUUCCUGAGACGAGUGC |  |  | 69.1 | 41.6 |
| CAGGUCUGAGGAUAUCCAUCUUCAUACAUGAGGAUCACCCAUGUUUACCUCUGGGUUUUCGGAGAAGGCAGUUUUU | 354 | 397 |  |  |
| GUCAGCUCGUGAGGAUAUACAACACUGUUUCGGCAGUGUAUUAAGAUCACAUGAGGAUCACCCAUGUAGAAGGCACGAGCUGAU | 13.7 | 262 |  |  |
| GUGGUUCGCGAGAAGGGAGCUUAAGGACGCGGCUCAGGAUAUCGUACAUGAGGAUCACCCAUGUGCUGGCAUCUCCAGUGCGUG | 118 | 56.1 |  |  |
| UGGUCAUCAUCAGGAUAUUAACGUGGGCUACUUUAAGAAGGGAUAGUGGGAGAGGAUGUGAAACAUGAGGAUCACCCAUGUUGU |  |  | 15.7 | 12.3 |
| GGUACCAUCGCAGGAUAUGCUAGGGUUUCCUUAGCAGAAGGGUGAUAACAUGAGGAUCACCCAUGUGGUACCGGGCGUGAGCCC |  |  | 95 | 1160 |
| AAUAACAGAGGAUAUACUGUUUUAUGUGUUUAUUAUUUUGAACAUGAGGAUCACCCAUGUAGAAGGCUGAAUAA | 23.9 | 21 |  |  |
| GGACGUCCCAUUAACAUGAGGAUCACCCAUGUCAAAAGACAUGAGGAUAUGGUACCUAAUUGGUACCAGAAGGCAUGGACGUCC |  |  | 1210 | 106 |
| UUAAUUAUACAAGGAUAUCUAUCCUUAUCAAGACUUACAUGAGGAUCACCCAUGUUAAUAUAAUUAGAGAAGGUGUAAAUACAG |  |  | 17.4 | 24.1 |
| CUUUCGUUAGCAGGAUAUGGACAGGCCUGUCCGUAUUGAGUCAGUAACAUGAGGAUCACCCAUGUCCAGAAGGGCUCGAAGGGA | 14.1 | 46.6 |  |  |
| UUGAUAAAUUAGAAGGCGUGAUAAAAUACAAUAAACAUGAGGAUCACCCAUGUGUACCCAUGUUAUGAGGAUAUAGACAUUUAU |  |  | 365 | 245 |
| CUGUUAUAGGUCCAUUUUAACAACAUGAGGAUCACCCAUGUGCAGGAUAUCGUGUUAAUUUUCAUCGAGAAGGGCAUAGUCACG | 27.2 | 58.4 |  |  |
| AUGUGCCGGUCAGGAUAUCAACCACAUUGGCCAUGAGAAGGGACAGCACAUGAGGAUCACCCAUGUACACGCUGUGCGGAUGGG | 273 | 122 |  |  |
| GGGCCGUAGUAGAAGGGAUAUACGAUAGGUAUAUCAGGAUAUACAUGAGGAUCACCCAUGUUCUAACAGUGAUGGUCCUCCCUA | 173 | 374 |  |  |
| UCAGAUGUACAUGAGGAUCACCCAUGUCAUAUGCCCGUGACACAGGAUAUCCAGGAUAGGCCAAAGGAGAAGGGUGAUCCGCGG |  |  | 103 | 158 |
